# Measurements as given in ChEMBL document CHEMBL3351711, “Design, synthesis and biological evaluation of novel 6H-benzo[c]chromen-6-one, and 7,8,9,10-tetrahydro-benzo[c]chromen-6-one derivatives as potential cholinesterase inhibitors” (Bioorg Med Chem, 2014).
# Experiments:
# Homo sapiens [1] = species: Homo sapiens; assay: Selectivity index, ratio of IC50 for human recombinant BuChE to IC50 for human recombinant AChE
# Rattus norvegicus = assay: Antagonism of scopolamine-induced passive avoidance in Wistar rat assessed as latency of visiting dark box measured for 5 mins at 1 mg/kg, po dosed 30 mins after scopolamine challenge and measured 1 hr post dose; type: functional
# In short: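 Rats, 10 per compound. Scopolamine 1 mg/kg ip given 30 min before the test compound (1 mg/kg oral). One hour after dosing, rats placed in the illuminated compartment with the door closed for 30 s habituation. Door then opens automatically and latency to enter the dark box is timed over 5 min. Antagonism (%) is scaled against the latency difference between no-scopolamine and scopolamine-only groups, taken as 100%.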
# Acetylcholinesterase = Acetylcholinesterase (Homo sapiens, UniProt P22303); assay: Inhibition of human recombinant AChE using acetylthiocholine iodide substrate incubated for 15 mins by spectrophotometry based Ellman's method
# Acetylcholinesterase, sequence (P22303 whole entry): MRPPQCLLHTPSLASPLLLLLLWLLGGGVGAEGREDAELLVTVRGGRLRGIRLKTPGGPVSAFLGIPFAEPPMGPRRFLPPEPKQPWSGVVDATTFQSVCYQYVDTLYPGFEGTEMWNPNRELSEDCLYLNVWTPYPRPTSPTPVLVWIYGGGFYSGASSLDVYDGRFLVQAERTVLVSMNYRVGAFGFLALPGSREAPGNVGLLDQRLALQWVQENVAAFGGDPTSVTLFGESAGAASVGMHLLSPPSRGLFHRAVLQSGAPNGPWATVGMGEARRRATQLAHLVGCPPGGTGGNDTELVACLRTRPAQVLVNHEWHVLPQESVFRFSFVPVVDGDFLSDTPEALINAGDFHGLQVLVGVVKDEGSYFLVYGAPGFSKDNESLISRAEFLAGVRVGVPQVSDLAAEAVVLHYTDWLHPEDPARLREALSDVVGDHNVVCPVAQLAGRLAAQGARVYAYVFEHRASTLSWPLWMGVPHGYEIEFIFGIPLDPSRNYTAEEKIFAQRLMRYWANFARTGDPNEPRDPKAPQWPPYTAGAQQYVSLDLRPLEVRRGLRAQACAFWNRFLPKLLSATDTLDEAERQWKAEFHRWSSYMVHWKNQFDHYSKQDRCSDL
# Cholinesterase = Cholinesterase (Homo sapiens, UniProt P06276); assay: Inhibition of human recombinant BuChE using butyrylthiocholine iodide substrate incubated for 15 mins by spectrophotometry based Ellman's method
# Cholinesterase, sequence (P06276 whole entry): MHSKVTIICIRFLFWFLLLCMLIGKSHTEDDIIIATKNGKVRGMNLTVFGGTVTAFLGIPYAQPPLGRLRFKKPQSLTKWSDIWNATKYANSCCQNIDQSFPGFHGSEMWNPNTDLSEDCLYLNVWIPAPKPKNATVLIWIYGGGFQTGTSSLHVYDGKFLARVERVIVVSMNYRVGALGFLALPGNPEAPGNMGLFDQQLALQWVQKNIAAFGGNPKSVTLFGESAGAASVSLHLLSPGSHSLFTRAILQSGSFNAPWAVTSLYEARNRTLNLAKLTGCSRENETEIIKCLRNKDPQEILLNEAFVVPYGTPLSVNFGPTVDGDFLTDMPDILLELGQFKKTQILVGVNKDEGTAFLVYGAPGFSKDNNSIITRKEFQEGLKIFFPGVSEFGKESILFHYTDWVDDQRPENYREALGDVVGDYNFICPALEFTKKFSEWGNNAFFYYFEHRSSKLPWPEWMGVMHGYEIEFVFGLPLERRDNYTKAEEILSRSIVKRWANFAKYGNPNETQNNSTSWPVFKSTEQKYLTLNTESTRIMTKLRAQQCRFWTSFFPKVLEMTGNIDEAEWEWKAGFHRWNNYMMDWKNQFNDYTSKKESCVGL
# Homo sapiens [2] = species: Homo sapiens; assay: Selectivity index, ratio of IC50 for human recombinant AChE to IC50 for human recombinant BuChE
# In short: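 Modified Ellman assay in Tris-HCl pH 8.0 with DTNB (0.34 mM final). Human recombinant AChE (0.4 U/mL solution) with acetylthiocholine iodide; human recombinant BuChE (1.6 U/mL solution) with butyrylthiocholine iodide (1.5 mM final). 15 min at 27 °C, read at 412 nm against enzyme-free blank and inhibitor-free control, in triplicate. IC50s fitted by sigmoidal Hill slope; ratio of the two IC50s.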
structure (smiles),measurement,setting,value
COc1cc(C(C)N(C)C)cc2oc(=O)c3ccccc3c12 (racemic),Ratio IC50,Homo sapiens [1],7.5
same,inhibition in vivo at 1 mg/kg,Rattus norvegicus,71%
CN(CCCOc1ccc2c3c(c(=O)oc2c1)CCCC3)Cc1ccccc1,Ratio IC50,Homo sapiens [1],7.6
same,IC50,Acetylcholinesterase,2.1 µM
same,IC50,Cholinesterase,15.9 µM
CN(CCOc1ccc2c3c(c(=O)oc2c1)CCCC3)Cc1ccccc1,Ratio IC50,Homo sapiens [1],> 14
same,IC50,Acetylcholinesterase,2.8 µM
same,IC50,Cholinesterase,> 40 µM
COc1cccc(CN2CCN(CCOc3ccc4c(c3)oc(=O)c3ccccc34)CC2)c1,Ratio IC50,Homo sapiens [1],> 3
same,IC50,Acetylcholinesterase,11.4 µM
same,IC50,Cholinesterase,> 40 µM
COc1cccc(CN2CCN(CCCOc3ccc4c5c(c(=O)oc4c3)CCCC5)CC2)c1,Ratio IC50,Homo sapiens [1],2.9
same,IC50,Acetylcholinesterase,6.2 µM
same,IC50,Cholinesterase,18.4 µM
COc1cccc(CC2CCN(CCOc3ccc4c(c3)oc(=O)c3ccccc34)CC2)c1,Ratio IC50,Homo sapiens [1],> 1
same,IC50,Acetylcholinesterase,29.3 µM
same,IC50,Cholinesterase,> 40 µM
COc1cccc(CN2CCN(CCCOc3ccc4c(c3)oc(=O)c3ccccc34)CC2)c1,Ratio IC50,Homo sapiens [1],> 2
same,IC50,Acetylcholinesterase,18 µM
same,IC50,Cholinesterase,> 40 µM
O=c1oc2cc(OCCCN3CCC(Cc4ccccc4)CC3)ccc2c2c1CCCC2,Ratio IC50,Homo sapiens [1],> 9
same,IC50,Acetylcholinesterase,4.3 µM
same,IC50,Cholinesterase,> 40 µM
CCN(C)C(=O)Oc1cccc([C@H](C)N(C)C)c1 (racemic) [RIVASTIGMINE],inhibition in vivo at 1 mg/kg,Rattus norvegicus,85%
COc1cccc(CC2CCN(CCCOc3ccc4c5c(c(=O)oc4c3)CCCC5)CC2)c1,Ratio IC50,Homo sapiens [1],> 8
same,IC50,Acetylcholinesterase,4.9 µM
same,IC50,Cholinesterase,> 40 µM
O=c1oc2cc(OCCN3CCC(Cc4ccccc4)CC3)ccc2c2ccccc12,Ratio IC50,Homo sapiens [1],> 2
same,IC50,Acetylcholinesterase,20 µM
same,IC50,Cholinesterase,> 40 µM
CCN(C)C(=O)Oc1cc(C(C)N(C)C)c2c(c1)oc(=O)c1ccccc12 (racemic),IC50,Acetylcholinesterase,> 40 µM
same,Ratio IC50,Homo sapiens [2],> 4
CN(CCOc1ccc2c(c1)oc(=O)c1ccccc12)Cc1ccccc1,Ratio IC50,Homo sapiens [1],2.1
same,IC50,Acetylcholinesterase,6.7 µM
same,IC50,Cholinesterase,14.1 µM
CN(CCCOc1ccc2c(c1)oc(=O)c1ccccc12)Cc1ccccc1,Ratio IC50,Homo sapiens [1],1.7
same,IC50,Acetylcholinesterase,8.5 µM
same,IC50,Cholinesterase,14.9 µM
O=c1oc2cc(OCCN3CCC(Cc4ccccc4)CC3)ccc2c2c1CCCC2,Ratio IC50,Homo sapiens [1],> 5
same,IC50,Acetylcholinesterase,8.1 µM
same,IC50,Cholinesterase,> 40 µM
COc1cccc(CN2CCN(CCCCOc3ccc4c5c(c(=O)oc4c3)CCCC5)CC2)c1,Ratio IC50,Homo sapiens [1],2.7
same,IC50,Acetylcholinesterase,8.7 µM
same,IC50,Cholinesterase,23.4 µM
O=c1oc2cc(OCCCN3CCC(Cc4ccccc4)CC3)ccc2c2ccccc12,Ratio IC50,Homo sapiens [1],5.2
same,IC50,Acetylcholinesterase,4.1 µM
same,IC50,Cholinesterase,21.3 µM
COc1cccc(CN(C)CCCOc2ccc3c(c2)oc(=O)c2ccccc23)c1,Ratio IC50,Homo sapiens [1],1.4
same,IC50,Acetylcholinesterase,20.9 µM
same,IC50,Cholinesterase,29.2 µM
COc1cc(C(C)N(C)C)c2c(c1)oc(=O)c1ccccc12 (racemic),Ratio IC50,Homo sapiens [1],1.6
COc1cccc(CN2CCN(CCCCOc3ccc4c(c3)oc(=O)c3ccccc34)CC2)c1,Ratio IC50,Homo sapiens [1],> 1
same,IC50,Acetylcholinesterase,21.3 µM
same,IC50,Cholinesterase,> 40 µM
O=c1oc2cc(OCCN3CCN(Cc4ccccc4)CC3)ccc2c2ccccc12,Ratio IC50,Homo sapiens [1],13.4
same,IC50,Acetylcholinesterase,0.9 µM
same,IC50,Cholinesterase,12.1 µM
COc1cccc(CC2CCN(CCCCOc3ccc4c5c(c(=O)oc4c3)CCCC5)CC2)c1,Ratio IC50,Homo sapiens [1],2
same,IC50,Acetylcholinesterase,13.7 µM
same,IC50,Cholinesterase,27.8 µM
CC(c1ccc2c(c1)oc(=O)c1ccccc12)N(C)C (racemic),Ratio IC50,Homo sapiens [1],1.6
same,inhibition in vivo at 1 mg/kg,Rattus norvegicus,70%
O=c1oc2cc(OCCCCN3CCC(Cc4ccccc4)CC3)ccc2c2ccccc12,Ratio IC50,Homo sapiens [1],> 2
same,IC50,Acetylcholinesterase,14.2 µM
same,IC50,Cholinesterase,> 40 µM
COc1cccc(CN(C)CCCCOc2ccc3c(c2)oc(=O)c2ccccc23)c1,Ratio IC50,Homo sapiens [1],2.1
same,IC50,Acetylcholinesterase,8.3 µM
same,IC50,Cholinesterase,17.6 µM
COc1cccc(CN(C)CCOc2ccc3c(c2)oc(=O)c2ccccc23)c1,Ratio IC50,Homo sapiens [1],1.8
same,IC50,Acetylcholinesterase,18.4 µM
same,IC50,Cholinesterase,33.2 µM
O=c1oc2cc(OCCN3CCN(Cc4ccccc4)CC3)ccc2c2c1CCCC2,Ratio IC50,Homo sapiens [1],24.6
same,IC50,Acetylcholinesterase,1.3 µM
same,IC50,Cholinesterase,32 µM
C[C@@H](c1ccc2c(c1)oc(=O)c1ccccc12)N(C)C,Ratio IC50,Homo sapiens [1],2.1
same,inhibition in vivo at 1 mg/kg,Rattus norvegicus,71%
COc1cccc(CN(C)CCCCOc2ccc3c4c(c(=O)oc3c2)CCCC4)c1,Ratio IC50,Homo sapiens [1],> 23
same,IC50,Acetylcholinesterase,1.7 µM
same,IC50,Cholinesterase,> 40 µM
CN(CCCCOc1ccc2c(c1)oc(=O)c1ccccc12)Cc1ccccc1,Ratio IC50,Homo sapiens [1],5.9
same,IC50,Acetylcholinesterase,1.1 µM
same,inhibition in vivo at 1 mg/kg,Rattus norvegicus,62%
same,IC50,Cholinesterase,6.5 µM
CC(c1cc(O)c2c(c1)oc(=O)c1ccccc12)N(C)C (racemic),inhibition in vivo at 1 mg/kg,Rattus norvegicus,49%
same,Ratio IC50,Homo sapiens [2],4.5
O=c1oc2cc(OCCCCN3CCN(Cc4ccccc4)CC3)ccc2c2c1CCCC2,Ratio IC50,Homo sapiens [1],2.3
same,IC50,Acetylcholinesterase,6.4 µM
same,IC50,Cholinesterase,14.6 µM
O=c1oc2cc(OCCCN3CCN(Cc4ccccc4)CC3)ccc2c2ccccc12,Ratio IC50,Homo sapiens [1],4.6
same,IC50,Acetylcholinesterase,0.8 µM
same,inhibition in vivo at 1 mg/kg,Rattus norvegicus,85%
same,IC50,Cholinesterase,3.7 µM
O=c1oc2cc(OCCCN3CCN(Cc4ccccc4)CC3)ccc2c2c1CCCC2,Ratio IC50,Homo sapiens [1],3.4
same,IC50,Acetylcholinesterase,0.9 µM
same,inhibition in vivo at 1 mg/kg,Rattus norvegicus,58%
same,IC50,Cholinesterase,3.1 µM
COc1cccc(CC2CCN(CCCOc3ccc4c(c3)oc(=O)c3ccccc34)CC2)c1,Ratio IC50,Homo sapiens [1],> 2
same,IC50,Acetylcholinesterase,18.5 µM
same,IC50,Cholinesterase,> 40 µM
COc1cccc(CN2CCN(CCOc3ccc4c5c(c(=O)oc4c3)CCCC5)CC2)c1,Ratio IC50,Homo sapiens [1],> 5
same,IC50,Acetylcholinesterase,7.3 µM
same,IC50,Cholinesterase,> 40 µM
COc1cccc(CC2CCN(CCCCOc3ccc4c(c3)oc(=O)c3ccccc34)CC2)c1,Ratio IC50,Homo sapiens [1],> 1
same,IC50,Acetylcholinesterase,27.4 µM
same,IC50,Cholinesterase,> 40 µM
O=c1oc2cc(OCCCCN3CCN(Cc4ccccc4)CC3)ccc2c2ccccc12,Ratio IC50,Homo sapiens [1],> 4
same,IC50,Acetylcholinesterase,8.2 µM
same,IC50,Cholinesterase,> 40 µM
CC(c1cc(O)cc2oc(=O)c3ccccc3c12)N(C)C (racemic),Ratio IC50,Homo sapiens [1],> 1
same,IC50,Cholinesterase,> 40 µM
CN(CCCCOc1ccc2c3c(c(=O)oc2c1)CCCC3)Cc1ccccc1,Ratio IC50,Homo sapiens [1],18.9
same,IC50,Acetylcholinesterase,1 µM
same,inhibition in vivo at 1 mg/kg,Rattus norvegicus,65%
same,IC50,Cholinesterase,18.9 µM
COc1cccc(CN(C)CCCOc2ccc3c4c(c(=O)oc3c2)CCCC4)c1,Ratio IC50,Homo sapiens [1],> 14
same,IC50,Acetylcholinesterase,2.7 µM
same,IC50,Cholinesterase,> 40 µM
COc1cccc(CC2CCN(CCOc3ccc4c5c(c(=O)oc4c3)CCCC5)CC2)c1,Ratio IC50,Homo sapiens [1],> 1
same,IC50,Acetylcholinesterase,37.2 µM
same,IC50,Cholinesterase,> 40 µM
O=c1oc2cc(OCCCCN3CCC(Cc4ccccc4)CC3)ccc2c2c1CCCC2,Ratio IC50,Homo sapiens [1],2.2
same,IC50,Acetylcholinesterase,9.2 µM
same,IC50,Cholinesterase,20.1 µM
COc1cc2c(cc1OC)C(=O)C(CC1CCN(Cc3ccccc3)CC1)C2 (configuration not stated) [DONEPEZIL],inhibition in vivo at 1 mg/kg,Rattus norvegicus,58%
COc1cccc(CN(C)CCOc2ccc3c4c(c(=O)oc3c2)CCCC4)c1,Ratio IC50,Homo sapiens [1],> 6
same,IC50,Acetylcholinesterase,6 µM
same,IC50,Cholinesterase,> 40 µM
